Assay results: ChEMBL document CHEMBL1142321, “Selection of a respiratory syncytial virus fusion inhibitor clinical candidate. 2. Discovery of a morpholinopropylaminobenzimidazole derivative (TMC353121)” (J Med Chem, 2008)

How the values were obtained:
[1] = system: Respiratory syncytial virus; assay: Inhibition of RSV by MTT assay; assay type: functional, organism-based; settings: human respiratory syncytial virus
Procedure, shortened: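 HeLaM epithelial-like cells infected with RSV with or without a range of compound concentrations; viability read by MTT after 1 week incubation. OD measured spectrophotometrically and pEC50 derived. Virus, cell and cytotoxicity controls on every plate, reference compounds in every test; runs failing control criteria rejected.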

[2] = Cytotoxicity against human HeLaM cells by MTT assay; assay type: functional, M-HeLa
[3] = Half life in Sprague-Dawley rat lung; assay type: ADME, organism-based

| SMILES | EC50 [1] | pCC50 [2] | half-life [3] |
| --- | --- | --- | --- |
| Cc1ccc(O)c(Cn2c(NC3CCN(C)CC3)nc3ccc(CN(CCO)c4ccccc4)cc32)n1 | 3.16 nM | <4 | – |
| Cc1ccc(O)c(Cn2c(NCCCN3CCOCC3)nc3ccc(CN(CCO)c4ccccc4)cc32)n1 | 3.16 nM | 4.3 | – |
| Cc1cc(C)cc(NCc2ccc3nc(NCCCN4CCN(C)CC4)n(Cc4nc(C)ccc4O)c3c2)c1 | 3.98 nM | 5 | – |
| CCCCNc1nc2ccc(CNc3cc(C)cc(C)c3)cc2n1Cc1nc(C)ccc1O | > 100000 nM | 5.1 | – |
| Cc1cccc(NCc2ccc3nc(NC4CCN(CCO)CC4)n(Cc4nc(C)ccc4O)c3c2)c1 | 1.58 nM | 4.4 | 67.7 h |
| Cc1ccc(O)c(Cn2c(NC3CCN(C)CC3)nc3ccc(CNc4ccccc4)cc32)n1 | 15.8 nM | 4.5 | – |
| Cc1cc(C)cc(N(CCO)Cc2ccc3nc(NC4CCN(C)CC4)n(Cc4nc(C)ccc4O)c3c2)c1 | 0.398 nM | 4.4 | – |
| Cc1ccc(O)c(Cn2c(NCCCN3CCOCC3)nc3ccc(CNc4ccccc4CCO)cc32)n1 | 0.794 nM | 4.7 | 20.1 h |
| Cc1ccc(O)c(Cn2c(NC3CCN(CCN)CC3)nc3c(C)cccc32)n1 [JNJ 2408068] | 0.251 nM | <4 | – |
| Cc1cccc(/C=C/c2ccc3nc(NC4CCN(CCN)CC4)n(Cc4nc(C)ccc4O)c3c2)c1 | 3.16 nM | 5.1 | – |
| Cc1cccc(CCc2ccc3nc(NC4CCN(CCN)CC4)n(Cc4nc(C)ccc4O)c3c2)c1 | 1 nM | 4.9 | – |
| Cc1ccc(O)c(Cn2c(NC3CCN(CC(N)C(C)C)CC3)nc3c(C)ccnc32)n1 (stereo unspecified) | 0.1 nM | 4.3 | – |
| Cc1cccc(CNc2ccc3nc(NC4CCN(C)CC4)n(Cc4nc(C)ccc4O)c3c2)c1 | 15.8 nM | 4.8 | – |
| Cc1cc(C)cc(N(CCO)Cc2ccc3nc(NCCCN4CCOCC4)n(Cc4nc(C)ccc4O)c3c2)c1 | 0.501 nM | 4.4 | 19.6 h |
| Cc1cc(C)cc(NCc2ccc3nc(NC4CCN(CCO)CC4)n(Cc4nc(C)ccc4O)c3c2)c1 | 1.58 nM | 4.5 | 84.9 h |
| Cc1cccc(NCc2ccc3nc(NCCCN4CCOCC4)n(Cc4nc(C)ccc4O)c3c2)c1 | 2.51 nM | 4.9 | – |
